Data reported in publication PMC9710334 (BMJ Open Gastroenterology, 2022).
Where “and” joins values, the source holds several entries; their conditions need not be identical. Equal values may be shown once. Entries after “also recorded” stand apart in the source; their conditions may differ.

Assays:
[1] = test system: patients with advanced PBC; assay: Serum liver function parameters during OP-724 administration; assay type: in vivo, human
[2] = Plasma pharmacokinetics of OP-724 and C-82 after OP-724 infusion; assay type: in vivo, human; details: for OP-724 AUC0-24h / OP-724 Cmax / OP-724 Tmax / OP-724 T1/2: plasma
Outline: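 A single iv dose of 280 or 380 mg/m2 was infused over 4 hours. Blood was drawn predose, at 30 min and 1, 2 and 4 hours after dosing, then 1, 5 and 20 hours after the infusion ended. Plasma parent and metabolite C-82 were quantified. […] Values are mean±SD.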

[3] = test system: cholestatic liver fibrosis models; details: cited from earlier work
liver fibrosis models = details: cited from earlier work
[4] = test system: patients with advanced primary biliary cholangitis; assay: Phase 1 trial: adverse events graded by CTCAE v4.0, safety and tolerability; assay type: in vivo, human
Outline: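 Seven advanced PBC patients (stage III or higher) received OP-724 iv at 280 (n=6) or 380 (n=1) mg/m2 over 4 hours, twice weekly for 12 cycles, after a single dose given 7 days before cycle 1. AEs and laboratory results were recorded throughout and graded by CTCAE v4.0. The primary endpoint was SAEs where drug causality could not be excluded.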

[5] = test system: patients with liver cirrhosis induced by hepatitis B or C virus; details: cited from earlier work
[6] = OP-724 280 mg/m^2/4 hours, Max, N=6
[7] = OP-724 280 mg/m^2/4 hours, Median, N=6
[8] = OP-724 280 mg/m^2/4 hours, Min, N=6
[9] = single OP-724 iv infusion 280 mg/m^2/4 hours, Mean, N=6
[10] = single OP-724 iv infusion 380 mg/m^2/4 hours, Mean, N=1

## C[C@H]1[C@H]2N(C(=O)CN(C)N2C(=O)NCc2ccccc2)[C@@H](Cc2ccc(OP(=O)(O)O)cc2)C(=O)N1Cc1cccc2cccnc12 [OP-724]
[1]; 5, 9, 12 and 16 weeks vs baseline
  serum ALP and GGT levels: did not show a tendency to decrease
[1]; 12 weeks, of five patients with baseline and 12-week data
  patients whose abnormally high baseline total bile acid values decreased: four
[1]; during OP-724 administration, no significant difference
  serum total bile acid level: downward trend; also recorded: tendency to decrease
[1]; this study
  increase in the albumin level: this tendency was not observed
[2]; [6]
  OP-724 AUC0-24h: 9210 ng･h/mL
  OP-724 Cmax: 2460 ng/mL
  OP-724 Tmax: 4 h
[2]; [7]
  OP-724 AUC0-24h: 6340 ng･h/mL
  OP-724 Cmax: 2000 ng/mL
  OP-724 Tmax: 2 h
[2]; [8]
  OP-724 AUC0-24h: 3880 ng･h/mL
  OP-724 Cmax: 1080 ng/mL
  OP-724 Tmax: 0.5 h
[2]; single OP-724 iv infusion 280 mg/m^2/4 hours, Mean, N=4
  OP-724 T1/2: 0.438 h
[2]; [9]
  OP-724 AUC0-24h: 6420±1910 ng･h/mL and 6420 ng･h/mL
  OP-724 Cmax: 1850 ng/mL
  OP-724 Tmax: 1.9 h
[2]; [10]
  OP-724 AUC0-24h: 10200 ng·h/mL
  OP-724 Cmax: 3980 ng/mL
  OP-724 T1/2: 0.497 h
  OP-724 Tmax: 1 h
[2]; single dose, all patients
  time after initiating administration at which plasma OP-724 reached Cmax: 0.5 to 4 h
[3]
  antifibrotic effect: exerts an antifibrotic effect
Liver fibrosis models
  antifibrotic effect: exerts antifibrotic effects
[4]; 280 mg/m^2/4 hours (n=6)
  Abdominal discomfort, Grade 1, patients n (%): 2 (33%)
  Abdominal discomfort, Grade 2, patients n (%): 0
  Abdominal discomfort, Grades 3–5, patients n (%): 0
  Back pain, Grade 1, patients n (%): 0
  Back pain, Grade 2, patients n (%): 1 (17%)
  Back pain, Grades 3–5, patients n (%): 0
  Constipation, Grade 1, patients n (%): 1 (17%)
  Constipation, Grade 2, patients n (%): 0
  Constipation, Grades 3–5, patients n (%): 0
  Dermatitis contact, Grade 1, patients n (%): 1 (17%)
  Dermatitis contact, Grade 2, patients n (%): 0
  Dermatitis contact, Grades 3–5, patients n (%): 0
  Diarrhoea, Grade 1, patients n (%): 1 (17%)
  Diarrhoea, Grade 2, patients n (%): 0
  Diarrhoea, Grades 3–5, patients n (%): 0
  Dry skin, Grade 1, patients n (%): 0
  Dry skin, Grade 2, patients n (%): 1 (17%)
  Dry skin, Grades 3–5, patients n (%): 0
  Fever, Grade 1, patients n (%): 1 (17%)
  Fever, Grade 2, patients n (%): 0
  Fever, Grades 3–5, patients n (%): 0
  Haemorrhage, Grade 1, patients n (%): 0
  Haemorrhage, Grade 2, patients n (%): 1 (17%)
  Haemorrhage, Grades 3–5, patients n (%): 0
  Hepatic function abnormal, Grade 1, patients n (%): 1 (17%)
  Hepatic function abnormal, Grade 2, patients n (%): 1 (17%)
  Hepatic function abnormal, Grades 3–5, patients n (%): 0
  Infusion site extravasation, Grade 1, patients n (%): 0
  Infusion site extravasation, Grade 2, patients n (%): 1 (17%)
  Infusion site extravasation, Grades 3–5, patients n (%): 0
  Nasopharyngitis, Grade 1, patients n (%): 0
  Nasopharyngitis, Grade 2, patients n (%): 0
  Nasopharyngitis, Grades 3–5, patients n (%): 0
  Nausea, Grade 1, patients n (%): 1 (17%)
  Nausea, Grade 2, patients n (%): 0
  Nausea, Grades 3–5, patients n (%): 0
  Open angle glaucoma, Grade 1, patients n (%): 0
  Open angle glaucoma, Grade 2, patients n (%): 1 (17%)
  Open angle glaucoma, Grades 3–5, patients n (%): 0
  Renal impairment, Grade 1, patients n (%): 1 (17%)
  Renal impairment, Grade 2, patients n (%): 0
  Renal impairment, Grades 3–5, patients n (%): 0
  Tooth fracture, Grade 1, patients n (%): 1 (17%)
  Tooth fracture, Grade 2, patients n (%): 0
  Tooth fracture, Grades 3–5, patients n (%): 0
  Vomiting, Grade 1, patients n (%): 1 (17%)
  Vomiting, Grade 2, patients n (%): 0
  Vomiting, Grades 3–5, patients n (%): 0
[4]; 380 mg/m^2/4 hours (n=1)
  Abdominal discomfort, Grade 1, patients n (%): 0
  Abdominal discomfort, Grade 2, patients n (%): 0
  Abdominal discomfort, Grades 3–5, patients n (%): 0
  Back pain, Grade 1, patients n (%): 0
  Back pain, Grade 2, patients n (%): 0
  Back pain, Grades 3–5, patients n (%): 0
  Constipation, Grade 1, patients n (%): 0
  Constipation, Grade 2, patients n (%): 0
  Constipation, Grades 3–5, patients n (%): 0
  Dermatitis contact, Grade 1, patients n (%): 0
  Dermatitis contact, Grade 2, patients n (%): 0
  Dermatitis contact, Grades 3–5, patients n (%): 0
  Diarrhoea, Grade 1, patients n (%): 0
  Diarrhoea, Grade 2, patients n (%): 0
  Diarrhoea, Grades 3–5, patients n (%): 0
  Dry skin, Grade 1, patients n (%): 0
  Dry skin, Grade 2, patients n (%): 0
  Dry skin, Grades 3–5, patients n (%): 0
  Fever, Grade 2, patients n (%): 0
  Fever, Grades 3–5, patients n (%): 0
  Haemorrhage, Grade 1, patients n (%): 0
  Haemorrhage, Grade 2, patients n (%): 0
  Haemorrhage, Grades 3–5, patients n (%): 0
  Hepatic function abnormal, Grade 1, patients n (%): 0
  Hepatic function abnormal, Grades 3–5, patients n (%): 0
  Infusion site extravasation, Grade 1, patients n (%): 0
  Infusion site extravasation, Grade 2, patients n (%): 0
  Infusion site extravasation, Grades 3–5, patients n (%): 0
  Nasopharyngitis, Grade 2, patients n (%): 0
  Nasopharyngitis, Grades 3–5, patients n (%): 0
  Nausea, Grade 1, patients n (%): 0
  Nausea, Grade 2, patients n (%): 0
  Nausea, Grades 3–5, patients n (%): 0
  Open angle glaucoma, Grade 1, patients n (%): 0
  Open angle glaucoma, Grade 2, patients n (%): 0
  Open angle glaucoma, Grades 3–5, patients n (%): 0
  Renal impairment, Grade 1, patients n (%): 0
  Renal impairment, Grade 2, patients n (%): 0
  Renal impairment, Grades 3–5, patients n (%): 0
  Tooth fracture, Grade 1, patients n (%): 0
  Tooth fracture, Grade 2, patients n (%): 0
  Tooth fracture, Grades 3–5, patients n (%): 0
  Vomiting, Grade 1, patients n (%): 0
  Vomiting, Grade 2, patients n (%): 0
  Vomiting, Grades 3–5, patients n (%): 0
[4]; all patients (0/7), 280 or 380 mg/m^2/4 hours iv two times weekly, 12 weeks
  incidence of SAEs (primary endpoint): 0%
[4]; all patients (3/7)
  patients who developed general/systemic disorder and administration site status: 42.9%
  patients who developed hepatobiliary system disorder: 42.9%
[4]; all patients (4/7)
  patients who developed gastrointestinal disorder: 57.1%
[4]; all patients (6/7)
  occurrence rate of side effects: 85.7%
[4]; all patients (7/7)
  occurrence rate of AEs: 100%
[4]; all seven patients
  abdominal discomfort (most common AEs): 29%
  abnormal hepatic function (most common AEs): 43%
[4]; iv infusion two times weekly for 12 weeks, patients with advanced PBC
  recommended dosage: 280 mg/m^2/4 hours
[4]; managed with standard-of-care antiemetics
  emetogenicity: mildly or moderately emetogenic
[4]; one patient in the 380 mg/m^2/4 hours cohort
  grade of drug-induced liver injury leading to withdrawal: grade 2
[4]; seven patients, 280 or 380 mg/m^2/4 hours iv two times weekly, 12 weeks
  serious adverse events (in words): did not occur; also recorded: no SAE was observed
[4]; seven patients, administration period
  deaths related to drug administration: no deaths related to drug administration were observed
[4]; this study
  fragility fractures: no fragility fractures were recorded
[5]; one patient at level 3 (380 mg/m^2/4 hours), PRI-724-2101 study ref 25
  liver dysfunction reported as SAE: severe liver dysfunction
[5]; phase 1 or 1/2a clinical trials ref 24 25
  harmful effects in humans: does not have harmful effects in humans
[5]; previous clinical trials ref 24 25
  albumin level: increase in the albumin level
